# Measured values taken from ChEMBL document CHEMBL1914406, “Inhibitory effect of novel 5-O-acyl juglones on mammalian DNA polymerase activity, cancer cell growth and inflammatory response” (Bioorg Med Chem, 2011).
# Calls of active or inactive are those of the source. No cut-off for these calls is given here.
# Molecular target: T1, DNA polymerase kappa (Homo sapiens) (UniProt Q9UBT6)
# T1 sequence (whole entry): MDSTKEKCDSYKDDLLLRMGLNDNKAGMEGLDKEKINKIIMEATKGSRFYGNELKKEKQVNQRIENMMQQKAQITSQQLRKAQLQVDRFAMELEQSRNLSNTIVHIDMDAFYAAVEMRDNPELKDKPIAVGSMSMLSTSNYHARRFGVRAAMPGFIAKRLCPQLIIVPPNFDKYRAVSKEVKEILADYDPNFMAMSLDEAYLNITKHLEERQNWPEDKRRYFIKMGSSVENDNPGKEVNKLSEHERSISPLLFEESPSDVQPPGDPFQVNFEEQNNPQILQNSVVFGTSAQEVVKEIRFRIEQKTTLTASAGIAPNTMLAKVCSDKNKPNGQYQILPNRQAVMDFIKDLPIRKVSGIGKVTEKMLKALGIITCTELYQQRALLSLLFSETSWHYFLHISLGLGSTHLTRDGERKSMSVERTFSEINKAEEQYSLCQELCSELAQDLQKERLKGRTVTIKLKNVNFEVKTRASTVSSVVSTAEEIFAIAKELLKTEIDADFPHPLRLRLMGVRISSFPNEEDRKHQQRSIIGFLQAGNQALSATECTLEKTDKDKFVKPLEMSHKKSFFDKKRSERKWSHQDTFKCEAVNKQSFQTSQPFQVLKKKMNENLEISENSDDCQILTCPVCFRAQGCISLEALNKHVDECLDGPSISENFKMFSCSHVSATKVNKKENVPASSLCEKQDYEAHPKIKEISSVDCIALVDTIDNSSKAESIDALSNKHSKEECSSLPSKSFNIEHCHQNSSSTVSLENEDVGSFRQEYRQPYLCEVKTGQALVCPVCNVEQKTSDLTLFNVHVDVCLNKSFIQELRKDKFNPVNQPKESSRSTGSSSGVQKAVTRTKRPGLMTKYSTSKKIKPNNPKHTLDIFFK
# Experiment: Inhibition of C-terminal His6-tagged human DNA polymerase kappa (amino acids 1 to 560) using poly(dA)/oligo(dT)18 (A/T = 2/1) and dTTP as the DNA template-primer and nucleotide substrate at 10 uM after 60 mins
# Settings: not given
row,Compound,inhibition
1,CCCCCCCC/C=C\CCCCCCCC(=O)O [OLEIC ACID],inactive
2,CCC(=O)O [PROPIONIC ACID],inactive
3,CC/C=C\C/C=C\C/C=C\C/C=C\C/C=C\C/C=C\CCC(=O)Oc1cccc2c1C(=O)C=CC2=O,Active

# Test system: not listed separately
# Experiment: Cytotoxicity against mouse RAW264.7 cells
# Format: cell-based
# Settings: read-out: LD50 (the source's name)
row,Compound,CC50 [µM]
1,CCCCCCCC/C=C\CCCCCCCC(=O)O [OLEIC ACID],> 10
2,CCC(=O)O [PROPIONIC ACID],> 10
3,CC/C=C\C/C=C\C/C=C\C/C=C\C/C=C\C/C=C\CCC(=O)Oc1cccc2c1C(=O)C=CC2=O,> 10

# Test system: Nucleic Acid
# Experiment: Binding affinity to DNA assessed as thermal transition of DNA relative to control
# Format: nucleic-acid assay
# Settings: not given
row,Compound,Activity
1,CC/C=C\C/C=C\C/C=C\C/C=C\C/C=C\C/C=C\CCC(=O)Oc1cccc2c1C(=O)C=CC2=O,inactive

# Molecular target: T2, DNA polymerase lambda (Homo sapiens) (UniProt Q9UGP5)
# T2 sequence (whole entry): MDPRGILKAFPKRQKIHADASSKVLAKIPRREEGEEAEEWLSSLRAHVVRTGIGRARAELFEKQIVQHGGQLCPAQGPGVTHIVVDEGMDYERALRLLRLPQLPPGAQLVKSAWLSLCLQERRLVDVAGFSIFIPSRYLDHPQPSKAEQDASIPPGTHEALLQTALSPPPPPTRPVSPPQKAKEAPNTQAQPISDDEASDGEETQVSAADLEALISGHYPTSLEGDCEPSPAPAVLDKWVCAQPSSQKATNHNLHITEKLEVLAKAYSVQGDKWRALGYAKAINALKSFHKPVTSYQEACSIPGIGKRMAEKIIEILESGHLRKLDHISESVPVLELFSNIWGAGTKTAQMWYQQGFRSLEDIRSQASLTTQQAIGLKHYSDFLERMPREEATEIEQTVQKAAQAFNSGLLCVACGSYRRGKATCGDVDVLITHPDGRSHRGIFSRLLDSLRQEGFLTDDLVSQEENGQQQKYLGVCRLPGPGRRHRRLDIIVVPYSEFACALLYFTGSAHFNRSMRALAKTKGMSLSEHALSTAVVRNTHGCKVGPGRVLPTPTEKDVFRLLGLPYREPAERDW
# Experiment: Inhibition of recombinant His-tagged human DNA polymerase lambda using poly(dA)/oligo(dT)18 (A/T = 2/1) and dTTP as the DNA template-primer and nucleotide substrate at 10 uM after 60 mins
# Settings: not given
# How it was run: (§1)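 Compound in DMSO, sonicated 30 s. Premixed 0 °C, 10 min with enzyme (0.05 units) in 50 mM Tris-HCl pH 7.5, 1 mM DTT, 50% glycerol, 0.1 mM EDTA, then added to standard reaction mixture. Template-primers: poly(dA)/oligo(dT)18 (2/1) for pols, oligo(dT)18 for TdT, poly(rA)/oligo(dT)18 for HIV-1 RT, with [3H]dTTP. 60 min at 37 °C (Taq 74 °C). Activity relative to no-inhibitor control; mean ± SE of three experiments.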
row,Compound,inhibition
1,CCCCCCCC/C=C\CCCCCCCC(=O)O [OLEIC ACID],inactive
2,CCC(=O)O [PROPIONIC ACID],inactive
3,CC/C=C\C/C=C\C/C=C\C/C=C\C/C=C\C/C=C\CCC(=O)Oc1cccc2c1C(=O)C=CC2=O,Active

# Organism: Homo sapiens
# Experiment: Inhibition of histidine-tagged human DNA polymerase gamma using bovine deoxyribonuclease 1-treated DNA and dNTP as the DNA template-primer and nucleotide substrate at 10 uM after 60 mins
# Settings: not given
row,Compound,inhibition
1,CCCCCCCC/C=C\CCCCCCCC(=O)O [OLEIC ACID],inactive
2,CCC(=O)O [PROPIONIC ACID],inactive
3,CC/C=C\C/C=C\C/C=C\C/C=C\C/C=C\C/C=C\CCC(=O)Oc1cccc2c1C(=O)C=CC2=O,Active

# Test system: RAW264.7
# Experiment: Cytotoxicity against mouse RAW264.7 cells at 5 uM
# Format: cell-based
# Settings: raw264.7, 5 µM
row,Compound,Activity
1,CCCCCCCC/C=C\CCCCCCCC(=O)O [OLEIC ACID],Non-toxic
2,CCC(=O)O [PROPIONIC ACID],Non-toxic
3,CC/C=C\C/C=C\C/C=C\C/C=C\C/C=C\C/C=C\CCC(=O)Oc1cccc2c1C(=O)C=CC2=O,Non-toxic

# Test system: Mus musculus
# Experiment: Antiinflammatory activity in mouse assessed as inhibition of TPA-induced mouse ear edema at 500 ug/ear administered 30 mins before TPA challenge measured after 7 hrs relative to untreated control
# Format: functional, organism-based
# Settings: not given
# How it was run: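 Compound (500 µg) applied to one mouse ear; 30 min later TPA (0.5 µg) applied to both ears. Edema scored after 7 h and expressed as percentage of edema. Mean ± SE, n = 6.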
row,Compound,Activity
1,CCCCCCCC/C=C\CCCCCCCC(=O)O [OLEIC ACID],inactive
2,CCC(=O)O [PROPIONIC ACID],inactive
3,CC/C=C\C/C=C\C/C=C\C/C=C\C/C=C\C/C=C\CCC(=O)Oc1cccc2c1C(=O)C=CC2=O,Active

# Molecular target: T2, DNA polymerase lambda (Homo sapiens)
# Experiment: Inhibition of recombinant His-tagged human DNA polymerase lambda using bovine deoxyribonuclease 1-treated DNA and dNTP as the DNA template-primer and nucleotide substrate at 10 uM after 60 mins
# Settings: not given
row,Compound,inhibition
1,CCCCCCCC/C=C\CCCCCCCC(=O)O [OLEIC ACID],inactive
2,CCC(=O)O [PROPIONIC ACID],inactive
3,CC/C=C\C/C=C\C/C=C\C/C=C\C/C=C\C/C=C\CCC(=O)Oc1cccc2c1C(=O)C=CC2=O,Active

# Test system: HCT-116
# Experiment: Cytotoxicity against human HCT116 cells by WST-1 assay
# Format: functional, cell-based
# Settings: not given
# How it was run: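 HCT116 colon carcinoma cells (ATCC) grown in McCoy's 5A with 10% FBS, penicillin and streptomycin, 37 °C, 5% CO2. Plated at 1 × 10⁴ cells/well together with compound, which was diluted from a 10 mM DMSO stock into medium (final 0.5% DMSO). Incubated 24 h. Viability read by WST-1, expressed relative to untreated cells.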
row,Compound,Activity
1,CCCCCCCC/C=C\CCCCCCCC(=O)O [OLEIC ACID],inactive
2,CCC(=O)O [PROPIONIC ACID],inactive

# Organism: Bos taurus
# Experiment: Inhibition of calf DNA polymerase alpha using poly(dA)/oligo(dT)18 (A/T = 2/1) and dTTP as the DNA template-primer and nucleotide substrate at 10 uM after 60 mins
# Settings: not given
# How it was run: as §1
row,Compound,inhibition
1,CCCCCCCC/C=C\CCCCCCCC(=O)O [OLEIC ACID],inactive
2,CCC(=O)O [PROPIONIC ACID],inactive
3,CC/C=C\C/C=C\C/C=C\C/C=C\C/C=C\C/C=C\CCC(=O)Oc1cccc2c1C(=O)C=CC2=O,Active

# Molecular target: T1, DNA polymerase kappa (Homo sapiens)
# Experiment: Inhibition of C-terminal His6-tagged human DNA polymerase kappa (amino acids 1 to 560) using bovine deoxyribonuclease 1-treated DNA and dNTP as the DNA template-primer and nucleotide substrate at 10 uM after 60 mins
# Settings: not given
row,Compound,inhibition
1,CCCCCCCC/C=C\CCCCCCCC(=O)O [OLEIC ACID],inactive
2,CCC(=O)O [PROPIONIC ACID],inactive
3,CC/C=C\C/C=C\C/C=C\C/C=C\C/C=C\C/C=C\CCC(=O)Oc1cccc2c1C(=O)C=CC2=O,Active

# Organism: Homo sapiens
# Experiment: Inhibition of histidine-tagged human DNA polymerase gamma using poly(dA)/oligo(dT)18 (A/T = 2/1) and dTTP as the DNA template-primer and nucleotide substrate at 10 uM after 60 mins
# Settings: not given
# How it was run: as §1
row,Compound,inhibition
1,CCCCCCCC/C=C\CCCCCCCC(=O)O [OLEIC ACID],inactive
2,CCC(=O)O [PROPIONIC ACID],inactive
3,CC/C=C\C/C=C\C/C=C\C/C=C\C/C=C\C/C=C\CCC(=O)Oc1cccc2c1C(=O)C=CC2=O,Active

# Test system: RAW264.7
# Experiment: Antiinflammatory activity in mouse RAW264.7 cells assessed as inhibition of LPS-induced TNFalpha secretion at 5 uM treated 30 mins before LPS challenge measured after 24 hrs by ELISA
# Format: functional, cell-based
# Settings: not given
# How it was run: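 RAW264.7 cells in MEM with 4.5 g/L glucose, 10% FCS, 5 mM L-glutamine, at 37 °C in 5% CO2. Seeded at 5 × 10⁴ cells/well and grown 24 h. Compound (final 1 and 5 µM) given 30 min before 100 ng/mL LPS. After 24 h, TNF-α in the medium measured by ELISA, relative to the no-compound value (100%). Mean ± SE, n = 4.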
row,Compound,Activity
1,CCCCCCCC/C=C\CCCCCCCC(=O)O [OLEIC ACID],inactive
2,CCC(=O)O [PROPIONIC ACID],inactive

# Organism: Bos taurus
# Experiment: Inhibition of calf DNA polymerase alpha using bovine deoxyribonuclease 1-treated DNA and dNTP as the DNA template-primer and nucleotide substrate at 10 uM after 60 mins
# Settings: not given
row,Compound,inhibition
1,CCCCCCCC/C=C\CCCCCCCC(=O)O [OLEIC ACID],inactive
2,CCC(=O)O [PROPIONIC ACID],inactive
3,CC/C=C\C/C=C\C/C=C\C/C=C\C/C=C\C/C=C\CCC(=O)Oc1cccc2c1C(=O)C=CC2=O,Active
